# In ChEMBL document CHEMBL1833825, “3-Aryl-2-[1H-benzotriazol-1-yl]acrylonitriles: a novel class of potent tubulin inhibitors” (Eur J Med Chem, 2011):
# Calls of active or inactive are those of the source. The rule behind the calls is not given here.
# What was measured:
# [1] = Cytotoxicity against human MT4 cells infected with HTLV-1 after 96 hrs by MTT assay; type: cell-based
# How it was run: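 Mock-infected MT-4 cells (CD4+ T-cells carrying integrated HTLV-1 genome) were seeded at 1×10^5 cells/mL in RPMI-1640 with 10% FCS and penicillin/streptomycin. They were given serial compound dilutions for 96 h at 37 °C, 5% CO2, and viability was read by MTT. The value is the concentration reducing viability by 50%. Mean of two experiments; duplicate variation <15%.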
# SK-MES-1 = assay: Antiproliferative activity against human SKMES1 cells after 96 hrs by MTT assay; type: functional; conditions: SK-MES-1, 96 h
# How it was run: (§1)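 Solid-tumor lines (SK-MEL-28, MCF-7, SK-MES-1, HepG-2, DU-145) were seeded at 1×10^5 cells/mL in their specific media with 10% FCS plus antibiotics. Serial dilutions of compounds (100 mM DMSO stocks diluted in medium) were applied for 96 h at 37 °C, 5% CO2, with MTT readout. 50% proliferation-inhibition concentration; untreated controls underwent ≥3 multiplication rounds; mean of two experiments, duplicate variation <15%.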
# CCRF-SB = assay: Antiproliferative activity against human CCRF-SB cells after 96 hrs by MTT assay; type: functional
# How it was run: (§2)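 Hematological lines (CCRF-CEM, CCRF-SB, WIL-2NS) were seeded exponentially growing at 1×10^5 cells/mL in RPMI-1640 with 10% FCS, penicillin G and streptomycin. They were exposed to serial dilutions (from 100 mM DMSO stocks) for 96 h at 37 °C, 5% CO2, then read by MTT. The value is the concentration giving 50% proliferation reduction, with controls allowed ≥3 rounds of multiplication. Mean of two experiments; duplicate variation <15%.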
# SK-MEL-28 = assay: Antiproliferative activity against human SK-MEL-28 cells after 96 hrs by MTT assay; type: functional; conditions: SK-MEL-28, 96 h; how it was run: as §1
# WIL2-NS = assay: Antiproliferative activity against human WIL2-NS cells after 96 hrs by MTT assay; type: functional; how it was run: as §2
# MCF7 = assay: Antiproliferative activity against human MCF7 cells after 96 hrs by MTT assay; type: functional; conditions: MCF7, 96 h; how it was run: as §1
# HepG2 = assay: Antiproliferative activity against human HepG2 cells after 96 hrs by MTT assay; type: functional; conditions: HepG2, 96 h; how it was run: as §1
# CCRF-CEM = assay: Antiproliferative activity against human CCRF-CEM cells after 96 hrs by MTT assay; type: functional; conditions: read-out: CC50; how it was run: as §2
# K562 [2] = assay: Cell cycle arrest in human K562 cells assessed as accumulation at S phase at total growth inhibitory compound concentration 24 hrs using propidium iodide staining by FACS analysis (reference value: 47%); type: functional; parameters: scale not given: the % may be the effect or the level left
# DU-145 = assay: Antiproliferative activity against human DU145 cells after 96 hrs by MTT assay; type: functional; conditions: DU-145, 96 h, read-out: CC50; how it was run: as §1
# K562 [3] = assay: Cell cycle arrest in human K562 cells assessed as accumulation at G2/M phase at total growth inhibitory compound concentration 24 hrs using propidium iodide staining by FACS analysis (reference value: 18%); type: functional; parameters: scale not given: the % may be the effect or the level left
# K562 [4] = assay: Cell cycle arrest in human K562 cells assessed as accumulation at G0/G1 phase at total growth inhibitory compound concentration 24 hrs using propidium iodide staining by FACS analysis (reference value: 35%); type: functional; parameters: scale not given: the % may be the effect or the level left
# [5] = Displacement of [3H]paclitaxel from biotin-labeled tubulin after 2 hrs by competitive scintillation proximity assay
# [6] = Displacement of [3H]colchicine from biotin-labeled tubulin after 2 hrs by competitive scintillation proximity assay
# How it was run: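 Scintillation proximity format: biotinylated tubulin, reconstituted per manufacturer, was incubated with [3H]colchicine and diluted compound in binding buffer at 37 °C for 2 h. Streptavidin-coated yttrium SPA beads were then added and bound radioactivity counted. IC50 came from nonlinear regression.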
smiles,measurement,setting,value
N#C/C(=C\c1ccc([N+](=O)[O-])cc1)n1nc2ccccc2n1,CC50 at 96 h,[1],0.4 µM
COc1ccc(/C=C(\C#N)n2nnc3ccccc32)cc1OC,CC50 at 96 h,[1],7.5 µM
Sc1ncnc2nc[nH]c12 [MERCAPTOPURINE ANHYDROUS],CC50,SK-MES-1,58 µM
same,CC50,CCRF-SB,1.1 µM
same,CC50,SK-MEL-28,15 µM
same,CC50,WIL2-NS,3 µM
same,CC50 at 96 h,[1],0.1 µM
same,CC50,MCF7,3.2 µM
same,CC50,HepG2,8 µM
N#C/C(=C\c1ccccc1)n1nnc2ccccc21,CC50 at 96 h,[1],4 µM
N#C/C(=C\c1ccccc1)n1nc2ccccc2n1,CC50 at 96 h,[1],12 µM
N#C/C(=C\c1ccc2c(c1)OCO2)n1nnc2ccc(C(F)(F)F)cc21,CC50 at 96 h,[1],52 µM
COc1ccc(/C=C(\C#N)n2nc3ccccc3n2)cc1OC,CC50 at 96 h,[1],360 µM
COc1cccc(/C=C(\C#N)n2nnc3ccccc32)c1,CC50 at 96 h,[1],4.7 µM
N#C/C(=C\c1ccc(C(=O)O)cc1)n1nnc2ccccc21,CC50 at 96 h,[1],17 µM
N#C/C(=C\c1ccccc1I)n1nnc2ccccc21,CC50 at 96 h,[1],25 µM
N#C/C(=C\c1ccc(Cl)cc1)n1nc2ccccc2n1,CC50 at 96 h,[1],16 µM
COc1cc(/C=C(\C#N)n2nnc3ccccc32)cc(OC)c1OC,CC50 at 96 h,[1],2.5 µM
COc1ccc(/C=C(\C#N)n2nnc3ccc(C(F)(F)F)cc32)cc1,CC50 at 96 h,[1],200 µM
Cc1cc2nnn(/C(C#N)=C/c3ccc(Cl)cc3)c2cc1C,CC50 at 96 h,[1],24 µM
N#C/C(=C\c1ccccc1[N+](=O)[O-])n1nnc2ccccc21,CC50 at 96 h,[1],31 µM
N#C/C(=C\c1ccco1)n1nc2ccccc2n1,CC50 at 96 h,[1],375 µM
COc1cc([C@@H]2c3cc4c(cc3[C@@H](O[C@@H]3O[C@@H]5CO[C@@H](C)O[C@H]5[C@H](O)[C@H]3O)[C@H]3COC(=O)[C@H]23)OCO4)cc(OC)c1O [ETOPOSIDE],CC50,SK-MES-1,0.3 µM
same,CC50,CCRF-SB,0.1 µM
same,CC50,SK-MEL-28,1.2 µM
same,CC50,WIL2-NS,0.2 µM
same,CC50 at 96 h,[1],0.09 µM
same,CC50,MCF7,1 µM
same,CC50,HepG2,0.7 µM
COc1ccccc1/C=C(\C#N)n1nnc2ccccc21,CC50 at 96 h,[1],8.3 µM
N#C/C(=C\c1ccc(Br)cc1)n1nnc2ccccc21,IC50 (50% antiproliferative concentration),CCRF-CEM,0.4 µM
same,CC50,SK-MES-1,2.4 µM
same,CC50,CCRF-SB,0.3 µM
same,CC50,SK-MEL-28,1.1 µM
same,Activity,K562 [2],22.41%
same,CC50,WIL2-NS,0.6 µM
same,IC50 (50% proliferation-inhibition concentration),DU-145,1.7 µM
same,CC50 at 96 h,[1],0.4 µM
same,Activity,K562 [3],35.34%
same,CC50,MCF7,0.7 µM
same,Activity,K562 [4],42.25%
same,CC50,HepG2,2.1 µM
Cc1ccc(/C=C(\C#N)n2nnc3ccccc32)cc1,IC50 (50% antiproliferative concentration),CCRF-CEM,0.2 µM
same,CC50,SK-MES-1,1.7 µM
same,CC50,CCRF-SB,0.07 µM
same,CC50,SK-MEL-28,0.3 µM
same,CC50,WIL2-NS,0.2 µM
same,IC50 (50% proliferation-inhibition concentration),DU-145,0.5 µM
same,CC50 at 96 h,[1],0.5 µM
same,CC50,MCF7,0.7 µM
same,CC50,HepG2,2.2 µM
N#C/C(=C\c1ccc(F)cc1)n1nc2ccccc2n1,CC50 at 96 h,[1],32 µM
N#C/C(=C\c1ccc(Cl)cc1Cl)n1nnc2ccccc21,CC50 at 96 h,[1],6 µM
COc1ccc(/C=C(\C#N)n2nnc3cc(Cl)c(Cl)cc32)cc1,IC50 (50% antiproliferative concentration),CCRF-CEM,> 100 µM
same,CC50,SK-MES-1,> 100 µM
same,CC50,CCRF-SB,> 100 µM
same,CC50,SK-MEL-28,> 100 µM
same,CC50,WIL2-NS,> 100 µM
same,IC50 (50% proliferation-inhibition concentration),DU-145,> 100 µM
same,CC50 at 96 h,[1],14 µM
same,CC50,MCF7,> 100 µM
same,CC50,HepG2,> 100 µM
Cc1ccc(/C=C(\C#N)n2nnc3cc(Cl)c(Cl)cc32)cc1,IC50 (50% antiproliferative concentration),CCRF-CEM,2.8 µM
same,CC50,SK-MES-1,27 µM
same,CC50,CCRF-SB,2.8 µM
same,CC50,SK-MEL-28,20 µM
same,Activity,K562 [2],15.5%
same,CC50,WIL2-NS,7 µM
same,IC50 (50% proliferation-inhibition concentration),DU-145,17 µM
same,CC50 at 96 h,[1],1.7 µM
same,Activity,K562 [3],67%
same,CC50,MCF7,27 µM
same,Activity,K562 [4],18.5%
same,CC50,HepG2,21 µM
N#C/C(=C\c1ccc(C(=O)O)cc1)n1nc2ccccc2n1,CC50 at 96 h,[1],16 µM
COc1ccc(/C=C(\C#N)n2nnc3ccccc32)cc1,IC50 (50% antiproliferative concentration),CCRF-CEM,0.2 µM
same,CC50,SK-MES-1,0.6 µM
same,CC50,CCRF-SB,0.09 µM
same,CC50,SK-MEL-28,0.2 µM
same,Activity,K562 [2],24%
same,CC50,WIL2-NS,0.1 µM
same,IC50 (50% proliferation-inhibition concentration),DU-145,0.6 µM
same,CC50 at 96 h,[1],0.05 µM
same,Activity,K562 [3],70.5%
same,CC50,MCF7,0.1 µM
same,Activity,K562 [4],5.5%
same,CC50,HepG2,0.8 µM
N#C/C(=C\c1cccc([N+](=O)[O-])c1)n1nnc2ccccc21,CC50 at 96 h,[1],0.4 µM
N#C/C(=C\c1ccc(Br)cc1)n1nnc2cc(Cl)c(Cl)cc21,IC50 (50% antiproliferative concentration),CCRF-CEM,5.3 µM
same,CC50,SK-MES-1,10 µM
same,CC50,CCRF-SB,12 µM
same,CC50,SK-MEL-28,10 µM
same,CC50,WIL2-NS,18 µM
same,IC50 (50% proliferation-inhibition concentration),DU-145,7 µM
same,CC50 at 96 h,[1],5.4 µM
same,CC50,MCF7,8.4 µM
same,CC50,HepG2,12 µM
Cc1ccc(/C=C(\C#N)n2nc3ccccc3n2)cc1,CC50 at 96 h,[1],20 µM
N#C/C(=C\c1ccc(Cl)cc1)n1nnc2ccccc21,CC50 at 96 h,[1],0.4 µM
N#C/C(=C\c1cccs1)n1nc2ccccc2n1,CC50 at 96 h,[1],132 µM
N#C/C(=C\c1cccc([N+](=O)[O-])c1)n1nnc2cc(C(F)(F)F)ccc21,CC50 at 96 h,[1],0.7 µM
N#C/C(=C\c1ccc2c(c1)OCO2)n1nnc2ccccc21,IC50 (50% antiproliferative concentration),CCRF-CEM,0.9 µM
same,CC50,SK-MES-1,3.3 µM
same,CC50,CCRF-SB,0.6 µM
same,CC50,SK-MEL-28,3.3 µM
same,Activity,K562 [2],22.67%
same,CC50,WIL2-NS,0.6 µM
same,inhibition,[5],inactive
same,IC50 (50% proliferation-inhibition concentration),DU-145,3.4 µM
same,CC50 at 96 h,[1],0.1 µM
same,Activity,K562 [3],66.34%
same,CC50,MCF7,1.3 µM
same,Activity,K562 [4],10.9%
same,CC50,HepG2,3.1 µM
same,IC50,[6],0.85 µM
Cc1cc2nnn(/C(C#N)=C/c3ccc4c(c3)OCO4)c2cc1C,CC50 at 96 h,[1],1.3 µM
Cc1cc2nnn(/C(C#N)=C/c3cccc([N+](=O)[O-])c3)c2cc1C,CC50 at 96 h,[1],0.5 µM
